TRPC6 act: activators of mouse TRPC6 channel; HEK293-TRPC6 membrane potential dye fluorescence; active compounds read high; B-score at 10 µM; hit rate 0.13% among 310,000;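 active means B-score of the integrated fluorescence ratio above library mean plus 3 SD, and starting fluorescence ratio within library mean plus 5 SD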;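 further: higher score means more depolarization so channel activation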
TRPC4 agonist: TRPC4 (mouse) channel activation; HEK293 TRPC4beta/mu-opioid, Fluo4 calcium fluorescence; active compounds read high; B-score at 10 µM; AID 2237; hit rate 0.49% among 310,000;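 active means B-score above 5 SD of library B-scores, and initial fluorescence ratio not above library mean plus 5 SD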;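 further: positive B-score marks a calcium rise read as TRPC4 activation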
Target sequence (Q9QUQ5 whole entry, looked up): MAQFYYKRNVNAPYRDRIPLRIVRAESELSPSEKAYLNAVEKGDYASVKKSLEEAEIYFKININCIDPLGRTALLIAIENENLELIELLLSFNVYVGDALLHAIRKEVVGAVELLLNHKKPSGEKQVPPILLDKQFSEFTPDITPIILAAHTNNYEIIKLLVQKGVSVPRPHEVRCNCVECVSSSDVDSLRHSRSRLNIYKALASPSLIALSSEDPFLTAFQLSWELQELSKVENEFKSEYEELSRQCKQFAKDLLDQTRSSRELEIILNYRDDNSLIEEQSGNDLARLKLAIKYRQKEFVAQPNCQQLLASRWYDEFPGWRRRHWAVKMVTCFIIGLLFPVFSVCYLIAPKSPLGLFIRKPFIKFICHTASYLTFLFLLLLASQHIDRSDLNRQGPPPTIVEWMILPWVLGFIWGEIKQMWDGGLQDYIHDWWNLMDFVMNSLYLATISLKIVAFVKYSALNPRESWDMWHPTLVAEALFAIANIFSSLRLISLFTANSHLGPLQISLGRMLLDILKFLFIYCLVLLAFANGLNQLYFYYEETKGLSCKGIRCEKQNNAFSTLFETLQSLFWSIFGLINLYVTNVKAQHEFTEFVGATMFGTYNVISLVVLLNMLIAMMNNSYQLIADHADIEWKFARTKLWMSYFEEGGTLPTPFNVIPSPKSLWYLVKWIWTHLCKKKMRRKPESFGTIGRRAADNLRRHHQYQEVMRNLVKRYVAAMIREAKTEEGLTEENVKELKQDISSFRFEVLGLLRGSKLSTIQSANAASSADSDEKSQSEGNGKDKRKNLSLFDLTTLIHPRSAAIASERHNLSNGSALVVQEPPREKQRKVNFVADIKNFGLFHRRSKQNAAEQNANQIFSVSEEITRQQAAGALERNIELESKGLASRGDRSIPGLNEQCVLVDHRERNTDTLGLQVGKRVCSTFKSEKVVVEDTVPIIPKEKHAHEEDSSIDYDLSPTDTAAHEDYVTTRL
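Assay system – TRPC4beta and mu-opioid receptor HEK293 stable cells · Measured by – Fluo4 fluorescence, kinetic · Schedule – dye loading 45 min room temperature, 110 s kinetic read · Read-out – B-scored integrated calcium fluorescence ratio · Controls – buffer and maximal DAMGO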
TRPC4 potent: TRPC4 (mouse) allosteric potentiation | hit rate 0.42% among 310,000 | HEK293 TRPC4beta/mu-opioid, DAMGO EC20, Fluo-4 Ca2+ flux; active compounds read high | B-score at 10 µM | Q9QUQ5 | AID 2227;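 active means B-score of calcium response area above 5 SD of library B-scores, with initial fluorescence ratio within 5 SD of library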;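 further: B-score of integrated fluorescence ratio over time as area under calcium response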
TRPC6 inhibitor: inhibitors of mouse TRPC6 channel | Q61143 | HEK293-TRPC6, membrane potential dye, ACh-evoked depolarization; active compounds read low | B-score at 10 µM | hit rate 1.1% among 310,000 | AID 2553;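 active means B-score under library mean minus 3 SD, initial fluorescence not abnormally high, positive integrated signal ratio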;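 further: B-score derived from integrated fluorescence ratio over the kinetic read; more negative B-score means stronger inhibition of depolarization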
TRPC4 inh: blocks the mouse TRPC4 cation channel; hit rate 0.39% among 300,000; AID 2247; Q9QUQ5; HEK293 TRPC4beta/mu-opioid, DAMGO-evoked Fluo4 calcium flux; active compounds read low; B-score at 10 µM;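 active means B-score over 3 SD under the library average, no early fluorescence shift, positive overall ratio signal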
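Assay system – HEK293 line stably carrying TRPC4beta and mu-opioid receptor · Doses – single dose · Detection – Fluo4 calcium-dye fluorescence, kinetic read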
HEK293 TRPC6 ctr: counter-screen for TRPC6 modulators: effect in parental HEK293 cells; shares compounds with TRPC6 inhibitor; membrane potential dye fluorescence; membrane potential signal change, % at 10 µM; hit rate 51% among 2,400;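 active means membrane potential signal moves up or down beyond 5 SD from buffer-only wells, on both duplicate plates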
HEK293 MPD ctr 2: second counter-screen for TRPC6 modulators: effect in parental HEK293 cells. inhibition, % at 10 µM. hit rate 14% among 2,400. shares compounds with TRPC6 inhibitor. membrane potential dye fluorescence; after compound, maximal acetylcholine stimulation;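 active means membrane potential signal drops by more than 5 SD from the mean control signal, in both duplicate plates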;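 further: plate controls were acetylcholine ECmax control wells for no effect and buffer only wells for full effect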
TRPC4 ctr mod: selectivity of TRPC6 modulators against mouse TRPC4; shares compounds with TRPC6 inhibitor; hit rate 69% among 2,400; HEK293 TRPC4/mu-opioid, membrane potential fluorescence; percent change from control (negative = decrease, positive = increase), % at 10 µM; AID 488927;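 active means membrane potential signal moved up or down beyond 5 SD of buffer control wells, in both duplicate plates, actives on both sides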;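 further: plate controls were assay buffer wells for no effect and DAMGO maximal-effect wells for full effect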
TRPC4/MOR inh 2: mouse TRPC4 off-target activity of TRPC6 modulators, second screen. shares compounds with TRPC6 inhibitor. hit rate 55% among 2,400. inhibition, % at 10 µM. HEK293 TRPC4/mu-opioid, membrane potential dye fluorescence; stimulated with maximal-effect DAMGO;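 active means drop in membrane potential signal beyond 5 SD of the control wells in both duplicate plates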;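 further: TRPC4 counter screen for TRPC6 hits run under conditions tuned for TRPC6 not TRPC4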
TRPC6 block conf: mouse TRPC6 inhibitor confirmation | shares compounds with TRPC6 inhibitor | HEK293-TRPC6, membrane potential dye, ACh-evoked depolarization | inhibition, % at 10 µM | hit rate 43% among 3,300 | AID 488960;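 active means fluorescence ratio falls more than 5 SD below the full-stimulation control mean, in both duplicate runs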;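 further: integrated fluorescence ratio of peak minus minimum over baseline after agonist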
TRPC6 act conf: confirmation of mouse TRPC6 activators. HEK293-TRPC6 membrane potential dye fluorescence, FDSS. shares compounds with TRPC6 inhibitor. hit rate 11% among 2,800. AID 488961. activation, % at 10 µM;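 active means ratio signal rise beyond 5 SD above unstimulated control wells' mean, seen in both duplicate runs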;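 further: plate controls were buffer EC0 wells for no effect and acetylcholine ECmax response for full effect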
* = called active by the depositor. Sampled rows, rich in hits. Any-hit rate of the full collection: about 2.3%.

Results for Cc1cc(NC(=O)CN2C(=O)NC3(CCCCC3C)C2=O)no1 (stereo not given) ?
TRPC6 act: inactive; TRPC4 agonist: inactive; TRPC4 potent: inactive; TRPC6 inhibitor: inactive; TRPC4 inh: inactive

What do the screens show for `O=C(N/N=C/c1ccc([N+](=O)[O-])s1)c1ccccc1`?
TRPC6 act: inactive; TRPC4 agonist: inactive; TRPC4 potent: inactive; TRPC6 inhibitor: -6*; TRPC4 inh: inactive; HEK293 TRPC6 ctr: inactive; HEK293 MPD ctr 2: inactive; TRPC4 ctr mod: inactive; TRPC4/MOR inh 2: inactive; TRPC6 block conf: inactive; TRPC6 act conf: inactive

Results for Brc1cccc(-c2nc3cccnc3nc2-c2cccc(Br)c2)c1 ?
TRPC6 act: inactive; TRPC4 agonist: inactive; TRPC4 potent: inactive; TRPC6 inhibitor: inactive; TRPC4 inh: inactive

Results for O=C(CSc1nc(-c2ccccc2)c(-c2ccccc2)[nH]1)N1CCN(S(=O)(=O)c2ccccc2)CC1 ?
TRPC6 act: inactive; TRPC4 agonist: inactive; TRPC4 potent: inactive; TRPC6 inhibitor: inactive; TRPC4 inh: inactive

Results for CC1CN(C(=O)CCC(=O)NCCc2ccccc2)c2ccccc2O1 (stereo not given) ?
TRPC6 act: inactive; TRPC4 agonist: inactive; TRPC4 potent: inactive; TRPC6 inhibitor: inactive; TRPC4 inh: inactive

What do the screens show for `O=C(Nc1ccccn1)c1cc2ccccc2cc1O`?
TRPC6 act: inactive; TRPC4 agonist: inactive; TRPC4 potent: inactive; TRPC6 inhibitor: inactive; TRPC4 inh: inactive

How did COc1ccccc1N(CC(O)CN1CCC(C)CC1)S(=O)(=O)c1ccccc1 (stereo not given) do in these assays?
TRPC6 act: inactive; TRPC4 agonist: inactive; TRPC4 potent: inactive; TRPC6 inhibitor: inactive; TRPC4 inh: inactive

Results for COc1ccc(-c2c[n+]3c(n2-c2ccccc2)SCC3)cc1OC ?
TRPC6 act: inactive; TRPC4 agonist: inactive; TRPC4 potent: inactive; TRPC6 inhibitor: inactive; TRPC4 inh: inactive

Results for O=C(Nc1ccccc1Cl)N1CCCN(c2nc(-c3ccccc3)ns2)CC1 ?
TRPC6 act: inactive; TRPC4 agonist: inactive; TRPC4 potent: inactive; TRPC6 inhibitor: -5.1*; TRPC4 inh: inactive; HEK293 TRPC6 ctr: inactive; HEK293 MPD ctr 2: inactive; TRPC4 ctr mod: inactive; TRPC4/MOR inh 2: inactive; TRPC6 block conf: inactive; TRPC6 act conf: inactive
